According to ChEMBL document CHEMBL1671635, “Effect of protein binding on the pharmacological activity of highly bound antibiotics” (Antimicrob Agents Chemother, 2008):
In brackets after ≈: the same amount, converted by molar mass. Activity calls are given as the source filed them. No cut-off for these calls is given here.

Columns and labels:
Plasma [1] = experiment: Plasma protein binding in human at 400 ug/ml; assay type: ADME, cell-free
[2] = Plasma protein binding in human at < 100 ug/ml; assay type: ADME, cell-free; details: read-out: PPB (converted)
[3] = Plasma protein binding in healthy human 1t […], iv administered as single dose by LC-MS-MS method; assay type: ADME, organism-based; details: read-out: PPB (converted)
Albumin [4] = biological target: T1, Albumin (Bos taurus, UniProt P02769); experiment: Binding affinity to bovine serum albumin in THB medium containing 40 g/L BSA; assay type: ADME; details: cattle, bovine serum albumin (40 g/L) in THB medium; read-out: PB (converted)
How it was run: (§1)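 In vitro microdialysis at 20, 40, 80, 160 and 320 μg/ml drug, in triplicate, at 37°C. Matrices were THB with 40 g/liter BSA or HSA, pooled adult bovine serum, or untreated pooled human plasma. Probes were perfused with lactated Ringer at 2.0 μl/min, with recovery set in Ringer alone. Samples were taken over a 30-min period and assayed by HPLC-UV. Binding = 1 − dialysate/(recovery × total).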

Albumin [5] = biological target: T1, Albumin; experiment: Binding affinity to pooled adult bovine serum albumin; assay type: ADME; details: cattle, read-out: PB (converted); how it was run: as §1
Albumin [6] = biological target: Albumin (Homo sapiens, UniProt P02768); experiment: Binding affinity to human serum albumin in THB medium containing 40 g/L HSA; assay type: ADME; details: human serum albumin (40 g/L) in THB medium, read-out: PB (converted); how it was run: as §1
Plasma [7] = experiment: Protein binding in pooled human plasma by microdialysis; assay type: ADME, cell-free; how it was run: as §1
Escherichia coli [8] = experiment: Antimicrobial activity against Escherichia coli ATCC 25922 assessed as maximum killing rate constant; assay type: functional
How it was run: (§2)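 Constant-concentration time-kill curves, 6 h, in triplicate. […] Inoculum of ~5 × 10⁵ CFU/ml was grown 2 h before drug was added. Samples taken 0–6 h were counted by droplet plating after 20–24 h at 37°C. A two-compartment model (susceptible plus persister cells) was fitted simultaneously across conditions to obtain growth and maximal kill rate constants.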

Escherichia coli [9] = experiment: Antimicrobial activity against Escherichia coli ATCC 25922 by serial dilution twofold broth microdilution method; assay type: functional; details: in the assay text read “macrodilution” for “microdilution”
How it was run: (§3)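 Broth macrodilution, serial twofold dilutions, run per CLSI guidelines. Media were MHB (E. coli) or THB (S. pneumoniae), used with or without 40 g/liter BSA or HSA; supplemented broth was 0.2-μm filtered and adjusted to pH 7.4. Inoculum came from overnight 5% sheep blood agar colonies set to 0.5 McFarland in saline and diluted in broth to ~5 × 10⁵ CFU/ml. Six determinations; values reported as modes.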

Escherichia coli [10] = experiment: Bactericidal activity against Escherichia coli ATCC 25922 at 8 times MIC after 24 hrs by time kill analysis; assay type: functional, organism-based
Escherichia coli [11] = experiment: Antimicrobial activity against Escherichia coli ATCC 25922 by serial dilution twofold broth macrodilution method in presence of 40 g/L human serum albumin
Streptococcus pneumoniae [12] = experiment: Antimicrobial activity against penicillin-sensitive Streptococcus pneumoniae ATCC 6303 assessed as maximum killing rate constant; assay type: functional; how it was run: as §2
Escherichia coli [13] = experiment: Bactericidal activity against Escherichia coli ATCC 25922 at 8 times MIC after 24 hrs by time kill analysis in presence of 40 g/L human serum albumin; assay type: functional, organism-based
Escherichia coli [14] = experiment: Antimicrobial activity against Escherichia coli ATCC 25922 assessed as growth rate constant; assay type: functional; how it was run: as §2
Escherichia coli [15] = experiment: Antimicrobial activity against Escherichia coli ATCC 25922 in presence of bovine serum albumin; assay type: functional, organism-based; how it was run: as §3
Escherichia coli [16] = experiment: Antimicrobial activity against Escherichia coli ATCC 25922; assay type: functional, organism-based; how it was run: as §3
Streptococcus pneumoniae [17] = experiment: Antimicrobial activity against penicillin-sensitive Streptococcus pneumoniae ATCC 6303 by serial dilution twofold broth microdilution method; assay type: functional; details: in the assay text read “macrodilution” for “microdilution”; how it was run: as §3
Streptococcus pneumoniae [18] = experiment: Bactericidal activity against penicillin-sensitive Streptococcus pneumoniae ATCC 6303 at 8 times MIC after 24 hrs by time kill analysis in presence of 40 g/L human serum albumin; assay type: functional, organism-based
Streptococcus pneumoniae [19] = experiment: Antimicrobial activity against penicillin-sensitive Streptococcus pneumoniae ATCC 6303 assessed as growth rate constant; assay type: functional; how it was run: as §2
Streptococcus pneumoniae [20] = experiment: Antimicrobial activity against penicillin-sensitive Streptococcus pneumoniae ATCC 6303 in presence of bovine serum albumin; assay type: functional, organism-based; how it was run: as §3
Escherichia coli [21] = experiment: Antimicrobial activity against Escherichia coli ATCC 25922 by serial dilution twofold broth microdilution method in presence of 40 g/L bovine serum albumin; assay type: functional; details: in the assay text read “macrodilution” for “microdilution”; how it was run: as §3
Streptococcus pneumoniae [22] = experiment: Bactericidal activity against penicillin-sensitive Streptococcus pneumoniae ATCC 6303 at 8 times MIC after 24 hrs by time kill analysis; assay type: functional, organism-based
Streptococcus pneumoniae [23] = experiment: Antimicrobial activity against penicillin-sensitive Streptococcus pneumoniae ATCC 6303; assay type: functional, organism-based; how it was run: as §3
Streptococcus pneumoniae [24] = experiment: Bactericidal activity against penicillin-sensitive Streptococcus pneumoniae ATCC 6303 at 8 times MIC after 6 hrs by time kill analysis in presence of 40 g/L bovine serum albumin
Streptococcus pneumoniae [25] = experiment: Antimicrobial activity against penicillin-sensitive Streptococcus pneumoniae ATCC 6303 by serial dilution twofold broth microdilution method in presence of 40 g/L human serum albumin; assay type: functional; details: in the assay text read “macrodilution” for “microdilution”; how it was run: as §3
Streptococcus pneumoniae [26] = experiment: Antimicrobial activity against penicillin-sensitive Streptococcus pneumoniae ATCC 6303 by serial dilution twofold broth microdilution method in presence of 40 g/L bovine serum albumin; assay type: functional; details: in the assay text read “macrodilution” for “microdilution”; how it was run: as §3
Streptococcus pneumoniae [27] = experiment: Antimicrobial activity against penicillin-sensitive Streptococcus pneumoniae ATCC 6303 in presence of human serum albumin; assay type: functional, organism-based; how it was run: as §3
Escherichia coli [28] = experiment: Bactericidal activity against Escherichia coli ATCC 25922 at 8 times MIC after 6 hrs by time kill analysis in presence of 40 g/L bovine serum albumin
Escherichia coli [29] = experiment: Antimicrobial activity against Escherichia coli ATCC 25922 by in presence of human serum albumin; assay type: functional, organism-based; how it was run: as §3

T1 sequence (P02769 whole entry, the tested form may be a part): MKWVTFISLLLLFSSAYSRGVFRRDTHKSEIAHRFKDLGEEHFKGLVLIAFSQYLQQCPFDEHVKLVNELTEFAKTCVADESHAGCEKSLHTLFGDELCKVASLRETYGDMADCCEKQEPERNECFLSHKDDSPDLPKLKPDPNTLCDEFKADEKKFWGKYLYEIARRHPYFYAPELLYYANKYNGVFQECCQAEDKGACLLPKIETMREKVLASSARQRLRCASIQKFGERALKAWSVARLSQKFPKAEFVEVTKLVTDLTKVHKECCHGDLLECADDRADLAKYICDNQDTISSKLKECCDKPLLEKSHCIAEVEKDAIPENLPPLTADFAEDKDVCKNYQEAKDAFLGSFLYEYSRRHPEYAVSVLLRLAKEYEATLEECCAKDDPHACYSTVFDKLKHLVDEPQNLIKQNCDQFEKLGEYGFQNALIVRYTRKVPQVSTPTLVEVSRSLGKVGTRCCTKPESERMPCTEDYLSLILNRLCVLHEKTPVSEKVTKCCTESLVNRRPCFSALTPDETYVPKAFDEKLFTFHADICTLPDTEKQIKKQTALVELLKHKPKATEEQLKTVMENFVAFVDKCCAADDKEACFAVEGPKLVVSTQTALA
Sequence of Albumin (Homo sapiens, UniProt P02768) (P02768 whole entry): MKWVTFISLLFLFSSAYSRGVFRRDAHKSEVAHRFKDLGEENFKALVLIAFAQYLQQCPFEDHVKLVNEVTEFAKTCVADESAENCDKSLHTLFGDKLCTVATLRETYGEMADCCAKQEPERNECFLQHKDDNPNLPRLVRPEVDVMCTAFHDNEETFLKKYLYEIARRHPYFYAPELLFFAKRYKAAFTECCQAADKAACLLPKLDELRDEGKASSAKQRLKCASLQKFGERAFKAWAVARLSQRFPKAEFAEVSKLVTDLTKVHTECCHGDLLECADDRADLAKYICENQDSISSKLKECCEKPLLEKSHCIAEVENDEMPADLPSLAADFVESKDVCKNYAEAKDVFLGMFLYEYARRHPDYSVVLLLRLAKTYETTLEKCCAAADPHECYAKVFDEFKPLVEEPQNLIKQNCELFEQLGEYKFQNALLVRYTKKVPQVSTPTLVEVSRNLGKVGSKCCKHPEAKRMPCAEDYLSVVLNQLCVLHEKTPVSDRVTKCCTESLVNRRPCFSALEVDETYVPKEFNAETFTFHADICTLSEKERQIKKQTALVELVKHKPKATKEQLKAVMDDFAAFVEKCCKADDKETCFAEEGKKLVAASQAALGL

SMILES | fraction unbound [3] | fraction unbound (Albumin [4]) | fraction unbound (Albumin [5]) | fraction unbound (Albumin [6]) | PPB (Plasma [7]) | Kkmax (Escherichia coli [8]) | MIC (Escherichia coli [9]) | Activity (Escherichia coli [10]) | MIC (Escherichia coli [11]) | Kkmax (Streptococcus pneumoniae [12]) | Ks (Escherichia coli [14]) | EC50 (Escherichia coli [15]) | EC50 (Escherichia coli [16]) | MIC (Streptococcus pneumoniae [17]) | Ks (Streptococcus pneumoniae [19]) | EC50 (Streptococcus pneumoniae [20]) | MIC (Escherichia coli [21]) | Activity (Streptococcus pneumoniae [22]) | EC50 (Streptococcus pneumoniae [23]) | MIC (Streptococcus pneumoniae [25]) | other results
CO/N=C(\C(=O)N[C@@H]1C(=O)N2C(C(=O)O)=C(CSc3nc(=O)c(=O)[nH]n3C)CS[C@H]12)c1csc(N)n1 [CEFTRIAXONE] | 0.17 | 0.798 | 0.693 | 0.431 | 76.8% | – | – | – | – | – | – | – | – | – | – | – | – | – | – | – | PPB (Plasma [1]): 60%; fraction unbound [2]: 0.1
CO/N=C(\C(=O)N[C@@H]1C(=O)N2C(C(=O)O)=C(CSc3nc(=O)c(O)nn3C)CS[C@H]12)c1csc(N)n1 [CEFTRIAXONE] | – | – | – | – | – | 6.34 h⁻¹ | 0.064 µg/mL (≈ 0.115 µM) | Active | 2 µg/mL | 3.59 h⁻¹ | 2.4 h⁻¹ | 0.057 µg/mL | 0.027 µg/mL (≈ 0.0487 µM) | 0.01 µg/mL (≈ 0.018 µM) | 1.56 h⁻¹ | 0.015 µg/mL | 0.064 µg/mL | Active | 0.004 µg/mL (≈ 0.00721 µM) | 0.16 µg/mL | Activity (Escherichia coli [13]): inactive; Activity (Streptococcus pneumoniae [18]): inactive; Activity (Streptococcus pneumoniae [24]): inactive; MIC (Streptococcus pneumoniae [26]): 0.02 µg/mL; EC50 (Streptococcus pneumoniae [27]): 0.084 µg/mL; Activity (Escherichia coli [28]): inactive; EC50 (Escherichia coli [29]): 1.1 µg/mL
C[C@@H](O)[C@H]1C(=O)N2C(C(=O)O)=C(S[C@@H]3CN[C@H](C(=O)Nc4cccc(C(=O)O)c4)C3)[C@H](C)[C@H]12 [ERTAPENEM] | 0.16 | 0.876 | 0.617 | 0.822 | 73.8% | 6.02 h⁻¹ | 0.015 µg/mL (≈ 0.0315 µM) | Active | 0.03 µg/mL | 3.28 h⁻¹ | 2.76 h⁻¹ | 0.02 µg/mL | 0.01 µg/mL (≈ 0.021 µM) | 0.025 µg/mL (≈ 0.0526 µM) | 2.28 h⁻¹ | 0.01 µg/mL | 0.015 µg/mL | Active | 0.01 µg/mL (≈ 0.021 µM) | 0.025 µg/mL | MIC (Streptococcus pneumoniae [26]): 0.025 µg/mL; EC50 (Streptococcus pneumoniae [27]): 0.019 µg/mL; EC50 (Escherichia coli [29]): 0.014 µg/mL
